Data reported in ChEMBL document CHEMBL1137710, “Synthesis and in vitro antitumor activity of new quinoxaline derivatives” (2009).

Legend:
Format in all cases: functional
A549 = experiment: Growth inhibition of human A549 cells after 48 hrs by sulforhodamine B assay; conditions: A549, 48 h
In short: (§1)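 NCI 60-human-tumor-cell-line panel, with compounds tested over a 5-log dose range. Values are taken from dose-response curves as log10 molar concentrations: GI50 is 50% net growth inhibition, TGI is total growth inhibition, and LC50 is 50% net cell death.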

OVCAR-5 = experiment: Growth inhibition of human OVCAR5 cells after 48 hrs by sulforhodamine B assay; conditions: OVCAR-5, 48 h; in short: as §1
KM12 = experiment: Growth inhibition of human KM12 cells after 48 hrs by sulforhodamine B assay; conditions: KM12, 48 h; in short: as §1
OVCAR-8 = experiment: Growth inhibition of human OVCAR8 cells after 48 hrs by sulforhodamine B assay; conditions: OVCAR-8, 48 h; in short: as §1
SF-295 = experiment: Growth inhibition of human SF295 cells after 48 hrs by sulforhodamine B assay; conditions: SF-295, 48 h; in short: as §1
CAKI-1 = experiment: Growth inhibition of human Caki1 cells after 48 hrs by sulforhodamine B assay; conditions: CAKI-1, 48 h; in short: as §1
COLO 205 = experiment: Growth inhibition of human COLO205 cells after 48 hrs by sulforhodamine B assay; conditions: COLO 205, 48 h; in short: as §1
TK-10 = experiment: Growth inhibition of human TK10 cells after 48 hrs by sulforhodamine B assay; conditions: TK-10, 48 h
In short: (§2)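 Run in the NCI 60-human-tumour-cell-line panel, tested over a 5-log dose range. Dose–response curves gave three values per cell line, each as a log10 molar concentration: GI50 (50% inhibition of net cell growth), TGI (total inhibition of net growth) and LC50 (50% net cell death). The mean graph midpoint is the arithmetic mean over all lines, with insensitive lines entered at the highest concentration tested.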

HCT-116 = experiment: Growth inhibition of human HCT116 cells after 48 hrs by sulforhodamine B assay; conditions: HCT-116, 48 h; in short: as §1
SF-268 = experiment: Anticancer activity against human SF268 cells assessed as cell growth at 100 uM after 48 hrs by sulforhodamine B assay; conditions: SF-268, 48 h, read-out: Activity
SW-620 = experiment: Growth inhibition of human SW620 cells after 48 hrs by sulforhodamine B assay; conditions: SW-620, 48 h; in short: as §2
NCI-H23 = experiment: Growth inhibition of human NCI-H23 cells after 48 hrs by sulforhodamine B assay; conditions: NCI-H23, 48 h; in short: as §1
M14 = experiment: Growth inhibition of human M14 cells after 48 hrs by sulforhodamine B assay; conditions: M14, 48 h; in short: as §1
PC-3 = experiment: Growth inhibition of human PC3 cells after 48 hrs by sulforhodamine B assay; conditions: PC-3, 48 h; in short: as §1
786-0 = experiment: Growth inhibition of human 786-0 cells after 48 hrs by sulforhodamine B assay; conditions: 786-0, 48 h; in short: as §1
MDA-MB-231 = experiment: Growth inhibition of human MDA-MB-231 cells after 48 hrs by sulforhodamine B assay; conditions: MDA-MB-231, 48 h; in short: as §1
SNB-19 = experiment: Growth inhibition of human SNB19 cells after 48 hrs by sulforhodamine B assay; conditions: SNB-19, 48 h; in short: as §2
SK-OV-3 = experiment: Growth inhibition of human SKOV3 cells after 48 hrs by sulforhodamine B assay; conditions: SK-OV-3, 48 h; in short: as §1
RXF 393 = experiment: Growth inhibition of human RXF393 cells after 48 hrs by sulforhodamine B assay; conditions: RXF 393, 48 h; in short: as §1
SR = experiment: Growth inhibition of human SR cells after 48 hrs by sulforhodamine B assay; in short: as §2
U-251 = experiment: Growth inhibition of human U251 cells after 48 hrs by sulforhodamine B assay; conditions: U-251, 48 h; in short: as §2
MDA-MB-435 = experiment: Growth inhibition of human MDA-MB-435 cells after 48 hrs by sulforhodamine B assay; conditions: MDA-MB-435, 48 h; in short: as §1
NCI/ADR-RES = experiment: Growth inhibition of human NCI/ADR-RES cells after 48 hrs by sulforhodamine B assay; in short: as §1
DU-145 = experiment: Growth inhibition of human DU145 cells after 48 hrs by sulforhodamine B assay; conditions: DU-145, 48 h; in short: as §1
NCI-H460 = experiment: Growth inhibition of human NCI-H460 cells after 48 hrs by sulforhodamine B assay; conditions: NCI-H460, 48 h; in short: as §1
LOX IMVI = experiment: Growth inhibition of human LOXIMVI cells after 48 hrs by sulforhodamine B assay; in short: as §1
MCF7 = experiment: Anticancer activity against human MCF7 cells assessed as cell growth at 100 uM after 48 hrs by sulforhodamine B assay; conditions: MCF7, 48 h, read-out: Activity
[1] = Growth inhibition of human Hs 578T cells after 48 hrs by sulforhodamine B assay; in short: as §1
[2] = Growth inhibition of human […] cells after 48 hrs by sulforhodamine B assay; in short: as §1
[3] = read-out: pLC50 (the source's name) (converted)

Q: Which results are given for Nc1cc(N)c2nc(-c3ccccc3)c(NCc3ccc(Cl)c(Cl)c3)nc2c1?
A: GI50 (A549): 10.7 µM; LC50 (A549): 69.2 µM; TGI (A549; read-out: pTGI (converted)): 27.5 µM; GI50 (OVCAR-5): 24 µM; CC50 (OVCAR-5; [3]): 69.2 µM; TGI (OVCAR-5; read-out: pTGI (converted)): 40.7 µM; GI50 (KM12): 3.39 µM; LC50 (50% net cell kill) (KM12): > 100 µM; TGI (KM12; read-out: pTGI (converted)): 21.4 µM; GI50 (OVCAR-8): 3.39 µM; CC50 (OVCAR-8; [3]): > 100 µM; TGI (OVCAR-8; read-out: pTGI (converted)): 13.5 µM; GI50 (SF-295): 15.5 µM; LC50 (50% net cell kill) (SF-295): 89.1 µM; TGI (SF-295; read-out: pTGI (converted)): 37.2 µM; GI50 (CAKI-1): 13.2 µM; CC50 (CAKI-1; [3]): > 100 µM; TGI (CAKI-1; read-out: pTGI (converted)): 52.5 µM; GI50 (COLO 205): 17 µM; LC50 (50% net cell kill) (COLO 205): 66.1 µM; TGI (COLO 205; read-out: pTGI (converted)): 33.9 µM; GI50 (TK-10): 12.9 µM; CC50 (TK-10; [3]): 72.4 µM; TGI (TK-10; read-out: pTGI (converted)): 30.2 µM; GI50 (HCT-116): 11.5 µM; LC50 (concentration causing 50% net cell death) (HCT-116): 50.1 µM; TGI (HCT-116; read-out: pTGI (converted)): 24 µM; growth at 100 µM (SF-268): 0%; GI50 (SW-620): 3.24 µM; CC50 (SW-620; [3]): > 100 µM; TGI (SW-620; read-out: pTGI (converted)): 9.77 µM; GI50 (NCI-H23): 14.1 µM; LC50 (50% net cell kill concentration) (NCI-H23): 55 µM; TGI (NCI-H23; read-out: pTGI (converted)): 27.5 µM; GI50 (M14): 15.8 µM; CC50 (M14; [3]): 75.9 µM; TGI (M14; read-out: pTGI (converted)): 34.7 µM; GI50 (PC-3): 1.74 µM; CC50 (PC-3; [3]): 19.1 µM; TGI (PC-3; read-out: pTGI (converted)): 5.13 µM; GI50 (786-0): 13.2 µM; CC50 (786-0; [3]): 70.8 µM; TGI (786-0; read-out: pTGI (converted)): 30.2 µM; GI50 (MDA-MB-231): 1.58 µM; CC50 (MDA-MB-231; [3]): > 100 µM; TGI (MDA-MB-231; read-out: pTGI (converted)): 4.47 µM; GI50 (SNB-19): 22.4 µM; LC50 (SNB-19): > 100 µM; TGI (SNB-19; read-out: pTGI (converted)): 51.3 µM; GI50 (SK-OV-3): 18.6 µM; CC50 (SK-OV-3; [3]): 69.2 µM; TGI (SK-OV-3; read-out: pTGI (converted)): 36.3 µM; GI50 (RXF 393): 3.09 µM; CC50 (RXF 393; [3]): > 100 µM; TGI (RXF 393; read-out: pTGI (converted)): 17 µM; GI50 (SR): 1.62 µM; LC50 (concentration giving 50% net cell death) (SR): > 100 µM; TGI (SR; read-out: pTGI (converted)): 6.03 µM; GI50 (U-251): 2.09 µM; LC50 (50% net cell kill) (U-251): > 100 µM; GI50 (MDA-MB-435): 2.75 µM; CC50 (MDA-MB-435; [3]): 52.5 µM; TGI (MDA-MB-435; read-out: pTGI (converted)): 7.59 µM; GI50 (NCI/ADR-RES): 17.4 µM; CC50 (NCI/ADR-RES; [3]): > 100 µM; TGI (NCI/ADR-RES; read-out: pTGI (converted)): 45.7 µM; GI50 (DU-145): 16.2 µM; CC50 (DU-145; [3]): 69.2 µM; TGI (DU-145; read-out: pTGI (converted)): 33.1 µM; GI50 (NCI-H460): 20.9 µM; LC50 (50% net cell kill) (NCI-H460): > 100 µM; TGI (NCI-H460; read-out: pTGI (converted)): 46.8 µM; GI50 (LOX IMVI): 2.14 µM; growth at 100 µM (MCF7): 0%; GI50 [1]: 5.89 µM; CC50 [1, 3]: > 100 µM; TGI ([1]; read-out: pTGI (converted)): 46.8 µM; GI50 [2]: 1.66 µM; LC50 [2]: 8.32 µM; TGI ([2]; read-out: pTGI (converted)): 3.72 µM
